# TPT1 inh: Candida albicans TPT1 enzyme inhibitors, primary screen, biochemical, fluorescence polarization; recombinant caTPT1, FP RNA substrate dephosphorylation; tRNA 2'-phosphotransferase TPT1 (Candida albicans SC5314); 300,000 tested, 0.81% active; inhibition, % at 5 µM; AID 1962, 2009;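 active = inhibition above the mean of all tested compounds plus 3 SD, set per screening campaign, cut at about 24% in these data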;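 note: plate controls were DMSO alone for no effect and ferristatin control at 100 nM for full effect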
# IDE inh: human IDE inhibitors in live cells, primary screen, fluorescence polarization, HEK cells, FAbetaB substrate; 320,000 tested, 0.41% active; FAbetaB cleavage; inhibition, % at 5.59 µM;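 active = percent inhibition above the average of all tested compounds plus 3 SD, set per screening campaign, cut at about 16% in these data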;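 note: IDE supplied by intact live HEK cells; FP after avidin binding of uncleaved biotin substrate so inhibition keeps polarization high; 0% = DMSO wells and 100% = 60 µM reference IDE inhibitor Ii1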
# Rpn11 block: Rpn11 (PSMD14) deubiquitinase inhibitors, primary screen, biochemical, fluorescence polarization, uHTS; 360,000 tested, 0.59% active; 26S proteasome non-ATPase regulatory subunit 14 (Homo sapiens), O00487; calls only at 20 µM; AID 588493, 2011; human 26S proteasome, Ub4-pepOG fluorescence polarization; 20S core pre-blocked with epoxomicin;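 active = inhibition at 20 µM, scaled to each plate's controls, above about 33%, limit read from the data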
# Target sequence (O00487 whole entry, looked up): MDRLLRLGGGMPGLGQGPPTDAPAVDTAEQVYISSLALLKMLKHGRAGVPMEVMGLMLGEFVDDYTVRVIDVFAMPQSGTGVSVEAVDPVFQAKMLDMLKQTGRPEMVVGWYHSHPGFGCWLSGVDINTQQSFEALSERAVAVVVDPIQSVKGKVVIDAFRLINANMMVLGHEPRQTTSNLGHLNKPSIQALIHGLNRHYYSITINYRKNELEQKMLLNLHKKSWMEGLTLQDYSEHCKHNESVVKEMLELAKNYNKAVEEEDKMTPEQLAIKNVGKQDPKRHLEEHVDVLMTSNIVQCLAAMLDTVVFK
# CSN inh: inhibitors of CSN-mediated cullin deneddylation, primary screen, biochemical, fluorescence polarization, uHTS. COP9 signalosome complex subunit 5 (Homo sapiens), Q92905. Purified CSN, SCF-Nedd8-OG deneddylation. inhibition, % at 12.5 µM. 360,000 tested, 0.38% active. AID 651999, 2013;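 active = pattern-corrected inhibition above about 35%, with an unprinted fluorescence ratio check between 0.5 and 1.5, limit read from the data, passing the limit was not always enough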;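 note: 0% = enzyme with substrate and 100% = substrate without enzyme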
# Target sequence (Q92905 whole entry, looked up, one chain of several): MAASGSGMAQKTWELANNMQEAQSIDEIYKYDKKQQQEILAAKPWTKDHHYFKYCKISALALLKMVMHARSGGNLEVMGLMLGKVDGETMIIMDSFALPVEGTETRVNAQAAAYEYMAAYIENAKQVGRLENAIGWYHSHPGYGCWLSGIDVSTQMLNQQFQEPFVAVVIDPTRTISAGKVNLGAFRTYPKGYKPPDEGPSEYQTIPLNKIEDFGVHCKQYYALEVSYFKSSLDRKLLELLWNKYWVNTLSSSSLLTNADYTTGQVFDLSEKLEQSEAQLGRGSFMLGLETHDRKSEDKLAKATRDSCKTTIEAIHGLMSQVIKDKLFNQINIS
#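 Material: human Csn5 produced in HEK293T cells; Input: enzyme 0.24 nM; Reagent: SCFSkp2-Nedd8OG substrate at 10 nM final; Dosing: 12.5 µM compound; Incubation: 90 min reaction at room temperature; Detection: fluorescence polarization of the substrate; Evaluation: % inhibition of substrate cleavage by Csn5; Control set: substrate-only high control, full reaction low control.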
# IDE cell activ: human IDE activators in live cells, primary screen, fluorescence polarization, HEK cells, FAbeta-B substrate | Insulin-degrading enzyme (Homo sapiens), P14735 | FAbeta-B cleavage; 0% vehicle, 100% cell-free pure enzyme wells | AID 493087, 2011 | activation, % at 5.96 µM | 340,000 tested, 0.073% active;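 active = activation above the mean of all tested compounds plus 3 SD, set per screening campaign, cut at about 17% in these data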
# HNF4A DNA FP: change in binding of human HNF4A to DNA, primary screen, biochemical, fluorescence polarization, FITC-DNA. Hepatocyte nuclear factor 4-alpha (Homo sapiens), P41235. 1 h. 360,000 tested, 0.3% active. activity change, % at 10 µM; in the data active = activity change above about 30%, passing the limit was not always enough
# Rpn11 confirm: Rpn11 (PSMD14) deubiquitinase inhibitors, confirmation, biochemical, fluorescence polarization, single concentration. shares compounds with Rpn11 block. purified human 26S proteasome, Ub4-pepOG fluorescence polarization; proteasome pretreated with epoxomicin. inhibition, % at 20 µM. 1,900 tested, 29% active
# MMP-2 inh: MMP-2 enzyme inhibition, confirmation, counter-screen for RPN11 inhibitor project, biochemical, fluorescence, single concentration. 1,900 tested, 4% active. inhibition, % at 20 µM. shares compounds with Rpn11 block. recombinant MMP-2, FRET peptide cleavage fluorescence;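 note: human MMP-2 activated beforehand with APMA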
# Thrombin FP: bovine thrombin protease inhibition, confirmation, counter-screen for Rpn11 inhibitor project, biochemical, fluorescence polarization, single concentration; shares compounds with Rpn11 block; bovine thrombin cleavage of Ub4-pepOG; inhibition, % at 20 µM; 1,900 tested, 13% active; AID 602333, 2012;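 active = mean inhibition at least 40% at 20 µM, or signal 3 deviations below plate average, so some actives read negative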;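 note: plate controls were thrombin with DMSO for no effect and buffer wells lacking thrombin for full effect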
# * marks the source's active call; other numbers are inactive results; i = inactive; . = no result shown; + = active, no number. A selection: hits, their analogues and other compounds. The true share with any hit is near 1.7%. Cut-off read from the data, not from the text of the source, unless noted: active = inhibition above about 40%; inactive = the rest.
SMILES,TPT1 inh,IDE inh,Rpn11 block,CSN inh,IDE cell activ,HNF4A DNA FP,Rpn11 confirm,MMP-2 inh,Thrombin FP
COc1ccc(C(=O)Nc2ccc(C(=O)Nc3cccnc3)cc2)cc1,-1.4,1.2,+,2.1,-6.3,3.6,38.6,-272.7,-2.2
Cc1csc2c(N3CCN(C(=O)Nc4ccccc4)CC3)ncnc12,-1.8,12.0,i,1.6,-14.1,2.3,.,.,.
Cc1ccc(O)c(N=NC2=C(O)CC(C)(C)CC2=O)c1,12.3,-0.3,+,7.5,8.8,24.4,11.3,-86.8,6.2
Cc1cc(NC(=O)CCC(=O)N(c2ccccc2)C(C(=O)NC2CCCC2)c2ccccc2)no1 (configuration not stated),-3.4,4.3,+,-1.9,0.9,-2.0,-17.3,-52.0,-13.9
CC(C)(C)C1=NN(c2ccc([N+](=O)[O-])cc2)C(c2ccccc2)C1 (configuration not stated),1.4,5.3,i,6.6,6.3,0.0,.,.,.
COC(=O)c1ccc2c(c1)NC(=O)C(N(CC(C)C)CC(C)C)S2 (configuration not stated),0.9,-0.9,+,-3.0,1.3,46.8*,16.8,-30.3,9.9
O=[N+]([O-])c1ccc(NN=Cc2cccc3ccccc23)cc1,.,.,+,8.2,4.5,27.0,14.5,-11.8,6.4
CCc1c(C)sc(NC(=O)/C=C/C(=O)O)c1C(N)=O,0.8,-0.1,i,-2.4,5.8,-0.1,.,.,.
O=C(NCCN1C(=O)S/C(=C\c2ccc(Cl)c(Cl)c2)C1=O)c1ccc2c(c1)C(=O)N(Cc1ccncc1)C2=O,1.3,4.1,i,7.4,1.9,4.6,.,.,.
Cc1ccc2nc(N3C(=O)C(O)=C(C(=O)c4ccc(C)o4)C3c3ccco3)sc2c1 (configuration not stated),.,-0.5,i,19.0,1.4,0.3,.,.,.
CC(=O)N1N=C(c2ccccc2)CC1c1cn(Cc2ccccc2)c2ccccc12 (configuration not stated),2.1,3.5,i,1.1,-4.2,-0.8,.,.,.
CCN(C(=S)Nc1cccnc1)c1cccc2ccccc12,-4.3,-2.1,i,23.9,2.7,-3.5,.,.,.
Cc1ccc(/C=C2\SC(=S)N(C3CCS(=O)(=O)C3)C2=O)o1 (configuration not stated),4.7,4.5,+,31.3,3.1,17.4,10.2,22.6,3.4
COc1ccc(OC)c(CNC(=O)CCSCc2ccc(F)cc2Cl)c1,3.8,-1.4,i,-0.8,0.3,0.3,.,.,.
CCc1ccc(-n2c(=O)c3ccc(C(=O)NCCc4ccccc4)cc3n(CC(N)=O)c2=O)cc1,-2.5,-1.2,i,0.3,-1.8,0.8,.,.,.
COc1cc(NC(=O)CCn2c(=S)[nH]c3ccccc3c2=O)cc(OC)c1OC,.,.,+,3.5,.,18.6,102.7*,39.4,10.8
COc1ccc(N2CCN(C(c3cc(OC)ccc3OC)c3nnnn3Cc3ccco3)CC2)cc1 (configuration not stated),1.5,1.2,+,4.6,-7.3,-3.6,-12.7,3.0,-11.4
Brc1cc(Br)c2nc(-c3ccc(N4CCOCC4)cc3)ccc2c1,.,.,i,9.7,-3.2,6.5,.,.,.
COc1cc(NC(=O)CN2CCN(S(=O)(=O)/C=C/c3ccccc3)CC2)cc(OC)c1OC,.,5.4,i,2.9,5.6,2.2,.,.,.
Cc1ccc(C(=O)/C=C/N(C)C)o1,6.7,5.5,i,0.1,6.8,-4.1,.,.,.
COc1cc2oc3ccccc3c2cc1N(CC(=O)N(C)C)S(=O)(=O)c1ccccc1,-1.2,0.2,+,5.8,2.1,-3.0,-1.3,20.5,-14.2
Cc1cc(SCc2ccc(Cl)cc2Cl)nc(=O)[nH]1,11.4,-2.7,+,9.6,8.3,11.6,36.6,-9.5,30.4
COC(=O)CCC(=O)NNC(=O)c1ccc(Br)cc1,-1.5,3.6,i,1.6,-0.1,-0.1,.,.,.
Nc1cc(C(=O)OCC(=O)Nc2cccc(S(=O)(=O)N3CCOCC3)c2)ccc1Cl,.,8.0,i,2.2,2.4,-1.2,.,.,.
C/C(N)=C(/C#N)C(=O)COC(=O)c1ccccc1C(=O)c1ccc(C)cc1,3.5,-2.3,i,-1.5,4.5,2.9,.,.,.
SMILES,TPT1 inh,IDE inh,Rpn11 block,CSN inh,IDE cell activ,HNF4A DNA FP,Rpn11 confirm,MMP-2 inh,Thrombin FP
Cc1cccc(N/C=C/C(=C(C#N)C#N)N(C)C)c1,-0.8,3.0,i,1.3,-3.0,-3.4,.,.,.
O=C(O)C1C2C=CC(C2)C1C(=O)NCCC1=CCCCC1 (configuration not stated),-2.9,3.2,i,-0.3,1.2,-0.6,.,.,.
O=C(N/N=C/c1cn(-c2ccccc2)nc1-c1ccc2c(c1)OCCO2)c1ccncc1,0.0,-0.6,+,7.1,25.9*,-0.2,15.1,-8.1,-6.6
O=C(NCCN1CCC(n2c(=O)[nH]c3ccccc32)CC1)c1ccccc1Cl,.,.,.,-7.5,.,-1.9,.,.,.
Cn1c(CCNC(=O)c2ccc(Cl)cc2)n[nH]c1=S,-3.1,9.8,+,1.1,2.2,-0.3,7.8,0.1,-2.9
Cc1cc(C)c2nc(N3C(=O)C(O)=C(C(=O)c4ccco4)C3c3ccc(O)cc3)sc2c1 (configuration not stated),.,3.3,i,7.7,-4.9,0.2,.,.,.
CN(C)S(=O)(=O)c1ccc(C(=O)NCc2nc3ccccc3s2)cc1,1.7,5.2,+,-5.7,1.5,-29.1,4.7,-13.3,-12.7
Cc1sc2nc(SCC(=O)Nc3ccccc3F)[nH]c(=O)c2c1C,2.4,-3.6,i,-3.3,7.6,-0.2,.,.,.
